In PMC12744579 (Nanotechnology, Science and Applications, 2025):

How the values were obtained:
[1] = In vivo oral gavage study, blood; set-up: species or system New Zealand White rabbits; settings: male rabbits, 60 g HED
Outline: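 Male adult New Zealand White rabbits (3.0 ± 0.3 kg) on high-fibre diet, fasted ~16 h, stratified by body weight, n=6/group. Free or pea-protein-nanoparticle-encapsulated test compound was given by oral gavage at 60 g per 70 kg adult HED, scaled by rabbit body-surface-area factors to an individual per-kg dose. Marginal ear vein blood was sampled pre-dose to 24 h (11 time-points); BHB was measured by assay kit.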

rats = settings: 14 to 21 g/kg bw/day; cited from earlier work

Which results are given for `C[C@@H](O)CC(=O)OCC(O)CO` (stereo partly drawn) [KM, (R)-3-hydroxybutyrate monoglyceride]?
[BHB]max [1]: 1.33 mmol/L; MRT ([1]; blood BHB): 6.60 h; Tmax ([1]; blood BHB): 0.75 h; systemic toxicity in vivo (rats): no systemic toxicity
